Data reported in ChEMBL document CHEMBL5036331 (J Med Chem, 2021).
In brackets after ≈: the same amount, converted by molar mass. Activity calls are given as the source filed them. No cut-off for these calls is given here.

Assays:
[1] = Aqueous solubility of the compound at pH 6.5 for 24 hrs by HPLC-MS/MS; format: physicochemical
[2] = Clearance in Wistar-Han rat hepatocytes at 1 uM measured for 2 to 90 mins by LC-MS/MS; format: ADME, cell-based, Hepatocyte; settings: Wistar-Han, time 2-90 min
[3] = system: A2780; assay: cells; format: functional, cell-based; settings: Homo sapiens, A2780, 96 h
[4] = Metabolic stability in Wistar-Han rat hepatocytes at 1 uM measured for 2 to 90 mins by LC-MS/MS; format: ADME, cell-based, Hepatocyte; settings: time 2-90 min
[5] = system: MOLM-13; assay: cells; format: functional, cell-based; settings: Homo sapiens, MOLM-13, 96 h
[6] = Aqueous solubility of the compound at pH 4 for 24 hrs by HPLC-MS/MS; format: physicochemical
[7] = Apparent permeability of the compound across apical side to basolateral side in human CaCo-2 cells at 2 uM incubated for 2 hrs; format: ADME, cell-based
How it was run: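 Caco-2 monolayers with TEER of at least 400 Ω·cm². Compound (predissolved in DMSO) added apically or basolaterally at a final 2 μM and incubated 2 h at 37 °C, in triplicate. Both compartments were sampled before and after, MeOH-precipitated and analysed by LC–MS/MS. Papp = (Vr/P0)(1/S)(P2/t).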

[8] = Efflux ratio of apparent permeability across basolateral to apical side over apical to basolateral side in human Caco2 cells at 2 uM incubated for 2 hrs; settings: Caco-2
[9] = Clearance in Wistar-Han rat Liver microsomes at 1 uM measured for 2 to 90 mins by LC-MS/MS; format: ADME, Microsome; settings: time 2-90 min
[10] = Clearance in Wistar-Han rat blood at 0.3 to 0.5 mg/kg, iv measured upto 24 hrs by HPLC with LC-MS/MS; format: ADME, organism-based; settings: dose 0.3-0.5 mg/kg
[11] = Volume of distribution at steady state in Wistar-Han rat blood at 0.3 to 0.5 mg/kg, iv measured upto 24 hrs by HPLC with LC-MS/MS; format: ADME, organism-based; settings: dose 0.3-0.5 mg/kg, read-out: Vdss
[12] = Ratio of drug level in Wistar-Han rat blood to plasma; settings: blood and plasma
[13] = target: T1, Cytochrome P450 1A2 (Homo sapiens, UniProt P05177); assay: Inhibition of CYP1A2 in human liver microsomes using phenacetin as substrate by LC-MS/MS analysis; format: ADME; settings: read-out: INH
T1 sequence (P05177 whole entry): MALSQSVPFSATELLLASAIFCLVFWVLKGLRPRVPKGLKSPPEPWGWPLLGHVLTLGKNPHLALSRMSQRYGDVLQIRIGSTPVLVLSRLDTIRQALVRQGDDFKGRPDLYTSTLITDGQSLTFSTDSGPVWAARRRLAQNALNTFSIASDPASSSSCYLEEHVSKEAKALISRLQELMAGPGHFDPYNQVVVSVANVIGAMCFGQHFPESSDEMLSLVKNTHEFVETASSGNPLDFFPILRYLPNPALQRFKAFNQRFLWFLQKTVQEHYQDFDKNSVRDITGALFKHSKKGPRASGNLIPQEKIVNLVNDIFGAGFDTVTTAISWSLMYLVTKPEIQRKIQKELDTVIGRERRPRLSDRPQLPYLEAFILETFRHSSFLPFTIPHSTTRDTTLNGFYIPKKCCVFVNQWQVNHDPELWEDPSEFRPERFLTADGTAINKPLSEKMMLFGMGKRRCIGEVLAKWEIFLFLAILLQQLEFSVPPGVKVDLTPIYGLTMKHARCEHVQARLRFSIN

[14] = target: T2, Cytochrome P450 2A6 (Homo sapiens, UniProt P11509); assay: Inhibition of CYP2A6 in human liver microsomes using coumarin as substrate by LC-MS/MS analysis; format: ADME
T2 sequence (P11509 whole entry): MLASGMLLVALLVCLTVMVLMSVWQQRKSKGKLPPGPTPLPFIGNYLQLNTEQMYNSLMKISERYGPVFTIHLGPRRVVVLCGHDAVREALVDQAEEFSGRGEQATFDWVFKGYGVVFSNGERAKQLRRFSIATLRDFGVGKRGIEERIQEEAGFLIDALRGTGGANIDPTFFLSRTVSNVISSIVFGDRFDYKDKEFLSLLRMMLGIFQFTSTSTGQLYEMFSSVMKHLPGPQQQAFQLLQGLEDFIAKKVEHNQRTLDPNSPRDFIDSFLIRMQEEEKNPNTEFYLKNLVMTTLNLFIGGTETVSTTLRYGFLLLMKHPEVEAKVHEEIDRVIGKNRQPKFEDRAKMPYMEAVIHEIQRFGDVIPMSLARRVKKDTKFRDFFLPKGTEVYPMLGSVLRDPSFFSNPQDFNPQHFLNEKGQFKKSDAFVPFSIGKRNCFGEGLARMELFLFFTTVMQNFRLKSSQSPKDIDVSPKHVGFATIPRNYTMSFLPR

[15] = target: T3, Cytochrome P450 2B6 (Homo sapiens, UniProt P20813); assay: Inhibition of CYP2B6 in human liver microsomes using bupropion as substrate by LC-MS/MS analysis; format: ADME
T3 sequence (P20813 whole entry): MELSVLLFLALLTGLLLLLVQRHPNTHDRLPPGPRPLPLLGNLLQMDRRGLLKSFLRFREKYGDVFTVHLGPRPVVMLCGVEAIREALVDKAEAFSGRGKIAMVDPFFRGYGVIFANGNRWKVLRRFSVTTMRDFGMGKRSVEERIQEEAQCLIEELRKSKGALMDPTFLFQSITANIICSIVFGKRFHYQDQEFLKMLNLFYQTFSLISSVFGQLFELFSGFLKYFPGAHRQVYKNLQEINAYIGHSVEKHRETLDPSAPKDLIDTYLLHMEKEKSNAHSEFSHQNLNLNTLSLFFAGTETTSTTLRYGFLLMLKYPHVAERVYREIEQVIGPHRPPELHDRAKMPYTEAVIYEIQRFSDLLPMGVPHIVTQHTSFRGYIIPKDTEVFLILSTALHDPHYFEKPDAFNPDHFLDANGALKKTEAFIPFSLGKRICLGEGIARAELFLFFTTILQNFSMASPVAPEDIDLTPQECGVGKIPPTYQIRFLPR

[16] = target: T4, Cytochrome P450 2C8 (Homo sapiens, UniProt P10632); assay: Inhibition of CYP2C8 in human liver microsomes using amodiaquine as substrate by LC-MS/MS analysis; format: ADME; settings: read-out: INH
T4 sequence (P10632 whole entry): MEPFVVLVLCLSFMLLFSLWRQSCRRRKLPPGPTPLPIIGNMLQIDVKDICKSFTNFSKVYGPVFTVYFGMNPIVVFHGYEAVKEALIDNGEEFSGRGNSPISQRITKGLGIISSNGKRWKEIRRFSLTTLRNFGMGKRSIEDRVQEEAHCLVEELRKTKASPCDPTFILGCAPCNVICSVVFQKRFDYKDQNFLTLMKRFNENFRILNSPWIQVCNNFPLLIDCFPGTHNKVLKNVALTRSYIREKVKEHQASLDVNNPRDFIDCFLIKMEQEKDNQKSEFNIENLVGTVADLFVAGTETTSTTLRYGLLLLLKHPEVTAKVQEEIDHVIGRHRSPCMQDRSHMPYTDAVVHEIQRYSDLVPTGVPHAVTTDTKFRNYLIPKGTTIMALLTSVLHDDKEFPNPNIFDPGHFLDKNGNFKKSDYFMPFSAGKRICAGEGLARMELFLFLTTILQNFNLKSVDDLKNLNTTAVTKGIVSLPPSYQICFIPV

[17] = target: Cytochrome P450 2C9 (Homo sapiens, UniProt P11712); assay: Inhibition of CYP2C9 in human liver microsomes using diclofenac as substrate by LC-MS/MS analysis; format: ADME; settings: read-out: INH
[18] = target: Cytochrome P450 2C19 (Homo sapiens, UniProt P33261); assay: Inhibition of CYP2C19 in human liver microsomes using (S)-mephenytoin as substrate by LC-MS/MS analysis; format: ADME; settings: read-out: INH
[19] = target: Cytochrome P450 2D6 (Homo sapiens, UniProt P10635); assay: Inhibition of CYP2D6 in human liver microsomes using dextromethorphan as substrate by LC-MS/MS analysis; format: ADME; settings: read-out: INH
[20] = target: Cytochrome P450 2E1 (Homo sapiens, UniProt P05181); assay: Inhibition of CYP2E1 in human liver microsomes using chlorzoxazone as substrate by LC-MS/MS analysis; format: ADME
[21] = target: Cytochrome P450 3A4 (Homo sapiens, UniProt P08684); assay: Inhibition of CYP3A4 in human liver microsomes using midazolam/testosterone as substrate by LC-MS/MS analysis; format: ADME; settings: read-out: INH
[22] = target: T1, Cytochrome P450 1A2; assay: Induction of CYP1A2 in human hepatocytes by LC-MS/MS analysis; format: ADME, cell-based, Hepatocyte
[23] = system: MV4-11; assay: Antitumor activity against human MV4-11 cells xenografted in rat assessed as inhibition of tumor growth at 12 mg/kg, po administered for 15 days; format: functional, organism-based; settings: time 15.0 day
How it was run: (§1)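 Rat MV4-11 xenograft, oral dosing at 12 mg/kg daily for 15 days. Tumor growth was monitored during treatment and for a further 30 days without treatment.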

[24] = system: MV4-11; assay: Antitumor activity against human MV4-11 cells xenografted in rat assessed as inhibition of tumor growth at 12 mg/kg, po administered for 15 days measured after without treatment for additional 30 days; format: functional, organism-based; settings: time 15.0 day; how it was run: as §1

Cytochrome P450 2C9, sequence (P11712 whole entry): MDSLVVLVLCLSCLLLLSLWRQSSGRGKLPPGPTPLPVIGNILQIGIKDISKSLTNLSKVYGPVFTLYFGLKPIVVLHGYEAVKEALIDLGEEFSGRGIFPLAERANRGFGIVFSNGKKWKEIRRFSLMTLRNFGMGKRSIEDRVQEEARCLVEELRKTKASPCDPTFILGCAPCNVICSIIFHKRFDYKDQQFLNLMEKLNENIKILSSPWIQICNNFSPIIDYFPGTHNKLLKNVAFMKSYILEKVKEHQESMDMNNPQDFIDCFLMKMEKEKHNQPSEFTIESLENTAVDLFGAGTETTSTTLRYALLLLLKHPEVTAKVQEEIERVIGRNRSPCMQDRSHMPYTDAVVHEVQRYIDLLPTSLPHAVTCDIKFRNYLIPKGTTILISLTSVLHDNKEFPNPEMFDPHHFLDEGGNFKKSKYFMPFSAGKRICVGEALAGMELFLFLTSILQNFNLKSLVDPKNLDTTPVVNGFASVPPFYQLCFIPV
Cytochrome P450 2E1, sequence (P05181 whole entry): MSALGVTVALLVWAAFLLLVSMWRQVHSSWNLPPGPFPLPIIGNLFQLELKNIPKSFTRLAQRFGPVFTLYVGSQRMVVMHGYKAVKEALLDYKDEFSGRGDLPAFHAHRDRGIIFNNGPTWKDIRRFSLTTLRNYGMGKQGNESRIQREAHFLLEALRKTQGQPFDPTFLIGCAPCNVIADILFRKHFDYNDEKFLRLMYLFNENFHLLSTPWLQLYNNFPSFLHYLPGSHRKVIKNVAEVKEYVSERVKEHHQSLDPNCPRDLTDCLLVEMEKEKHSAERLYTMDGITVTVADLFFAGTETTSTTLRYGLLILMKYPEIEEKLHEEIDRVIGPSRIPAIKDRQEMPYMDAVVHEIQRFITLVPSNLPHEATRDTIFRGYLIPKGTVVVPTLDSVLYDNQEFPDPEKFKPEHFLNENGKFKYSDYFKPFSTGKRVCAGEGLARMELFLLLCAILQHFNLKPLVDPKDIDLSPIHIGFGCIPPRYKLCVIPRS
Cytochrome P450 3A4, sequence (P08684 whole entry): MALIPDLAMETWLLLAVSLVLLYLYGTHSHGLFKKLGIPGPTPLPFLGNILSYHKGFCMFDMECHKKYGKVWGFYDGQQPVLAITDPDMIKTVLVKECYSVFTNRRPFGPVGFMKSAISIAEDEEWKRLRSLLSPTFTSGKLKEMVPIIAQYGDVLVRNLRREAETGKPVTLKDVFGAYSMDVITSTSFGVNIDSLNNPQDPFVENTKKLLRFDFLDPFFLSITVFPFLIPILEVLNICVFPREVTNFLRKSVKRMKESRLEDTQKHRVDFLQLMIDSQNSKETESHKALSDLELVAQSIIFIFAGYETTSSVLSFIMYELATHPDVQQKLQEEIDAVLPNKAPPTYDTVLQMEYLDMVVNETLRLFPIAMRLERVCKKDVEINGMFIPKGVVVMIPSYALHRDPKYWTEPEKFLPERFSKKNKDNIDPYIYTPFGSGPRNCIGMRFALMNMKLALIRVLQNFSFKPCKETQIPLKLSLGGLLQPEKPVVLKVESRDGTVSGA
Cytochrome P450 2D6, sequence (P10635 whole entry): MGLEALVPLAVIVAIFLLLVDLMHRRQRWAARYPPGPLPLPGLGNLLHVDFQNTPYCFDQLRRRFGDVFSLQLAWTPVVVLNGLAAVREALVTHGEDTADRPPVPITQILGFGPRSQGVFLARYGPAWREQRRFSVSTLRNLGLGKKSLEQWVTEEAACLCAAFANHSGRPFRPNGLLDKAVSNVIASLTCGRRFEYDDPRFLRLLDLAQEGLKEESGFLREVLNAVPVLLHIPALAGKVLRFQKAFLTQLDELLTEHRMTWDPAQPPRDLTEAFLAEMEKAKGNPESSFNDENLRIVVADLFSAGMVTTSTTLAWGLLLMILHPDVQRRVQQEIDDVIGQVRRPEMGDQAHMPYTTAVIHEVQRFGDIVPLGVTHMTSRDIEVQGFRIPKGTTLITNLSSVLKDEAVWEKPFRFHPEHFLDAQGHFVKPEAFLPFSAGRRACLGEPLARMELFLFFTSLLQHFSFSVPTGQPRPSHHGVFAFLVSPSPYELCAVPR
Cytochrome P450 2C19, sequence (P33261 whole entry): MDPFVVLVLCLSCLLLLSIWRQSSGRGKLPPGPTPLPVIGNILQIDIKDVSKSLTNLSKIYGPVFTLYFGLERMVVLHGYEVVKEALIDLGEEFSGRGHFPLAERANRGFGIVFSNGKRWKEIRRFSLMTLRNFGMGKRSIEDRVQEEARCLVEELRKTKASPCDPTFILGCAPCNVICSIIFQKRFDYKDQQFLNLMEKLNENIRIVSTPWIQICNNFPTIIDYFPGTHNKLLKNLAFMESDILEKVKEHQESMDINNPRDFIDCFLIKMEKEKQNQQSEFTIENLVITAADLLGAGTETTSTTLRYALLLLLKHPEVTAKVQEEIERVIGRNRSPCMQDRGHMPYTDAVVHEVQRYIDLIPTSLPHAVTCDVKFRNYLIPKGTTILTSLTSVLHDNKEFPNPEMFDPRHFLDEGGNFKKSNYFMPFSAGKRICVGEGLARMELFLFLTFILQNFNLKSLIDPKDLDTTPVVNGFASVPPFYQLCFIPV

SMILES | solubility at 24 h [1] [µg/mL] | CLhep predicted at 1 µM [2] [mL/min/kg] | IC50 [3] [nM] | Stability [4] | IC50 [5] [nM] | solubility at 24 h [6] [µg/mL] | Papp A→B at 2 h, 2 µM [7] [×10⁻⁶ cm/s] | efflux ratio at 2 h, 2 µM [8] | also measured
COc1cc(F)ccc1-c1nc(Nc2cc(F)c(F)c(CS(C)(=O)=NC#N)c2)ncc1F (configuration not stated) | 0.2 (≈ 0.43 µM) | 55 | 37 | Unstable |  |  |  |  | 
COc1cc(F)ccc1-c1ncnc(Nc2cccc(CS(C)(=N)=O)c2)n1 (configuration not stated) | 479 (≈ 1240 µM) | 2.83 | 380 |  | 310 | 309 (≈ 798 µM) | 3.5 | 6.1 | CLH [9]: 2.5 mL/min/kg; clearance [10]: 18.3 mL/min/kg; Vd [11]: 1 L/kg; blood plasma ratio [12]: 1.1; IC50 [13]: > 20000 nM; INH [14]: > 20 µM; INH [15]: > 20 µM; IC50 [16]: > 20000 nM; IC50 [17]: > 20000 nM; IC50 [18]: > 20000 nM; IC50 [19]: > 20000 nM; INH [20]: > 20 µM; IC50 [21]: > 20000 nM; Activity [22]: Not Active; Activity [23]: Active; Activity [24]: inactive
COc1cc(F)ccc1-c1cc(Nc2cc(CS(C)(=N)=O)ccn2)ncn1 (configuration not stated) | 2 (≈ 5.16 µM) |  | 126 |  | 80 | 43 (≈ 111 µM) | 2.6 | 9.3 | 

More lines, main results first:

solubility at 24 h [1] [µg/mL] | CLhep predicted at 1 µM [2] [mL/min/kg] | IC50 [3] [nM] | Stability [4] | IC50 [5] [nM] | solubility at 24 h [6] [µg/mL] | Papp A→B at 2 h, 2 µM [7] [×10⁻⁶ cm/s] | efflux ratio at 2 h, 2 µM [8] | SMILES | also measured
24 (≈ 56.8 µM) | 28.3 |  |  |  |  |  |  | COc1cc(F)ccc1-c1nc(Nc2cc(F)cc(CS(C)(=N)=O)c2)ncc1F (stereo in doubt; 9) | 
17 (≈ 47.2 µM) | 50 | 692 | Unstable |  |  |  |  | COc1cc(F)ccc1-c1nc(Nc2cc(F)cc(CN)c2)ncc1F | 
0.5 (≈ 1.02 µM) | 58.3 | 262 |  |  |  |  |  | COc1cc(F)ccc1-c1nc(Nc2cc(F)cc(CS(=O)(CCCO)=NC#N)c2)ncc1F (configuration not stated) | 
